Test results from ChEMBL document CHEMBL4680177, “Novel distamycin analogues that block the cell cycle of African trypanosomes with high selectivity and potency” (Eur J Med Chem, 2020).
Activity calls are given as the source filed them. No cut-off for these calls is given here.

Assays:
[1] = tested on: Trypanosoma brucei brucei; assay: Antitrypanosomal activity against bloodstream form Trypanosoma brucei brucei 427 […] assessed as cell viability after 48 hrs by propidium iodide staining based flow cytometric analysis; assay type: functional, organism-based; conditions: Trypanosoma brucei, 427, 48 h
How it was run: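 Viability of bloodstream T. b. brucei 427 redox-reporter line under lower-density conditions: 1.2×10^4 parasites/mL seeded, 48 h exposure, compound tested up to 60 µM. Nifurtimox included as positive control. Viability read by PI exclusion on flow cytometry.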

[2] = Selectivity ratio of EC50 for antitrypanosomal activity against bloodstream form Trypanosoma brucei brucei 427 assessed as cell viability after 24 hrs to antitrypanosomal activity against bloodstream form Trypanosoma brucei brucei 427 assessed as cell viability after 48 hrs; assay type: functional
[3] = Selectivity index, ratio of EC50 for cytotoxicity against mouse J774 cells to EC50 for antitrypanosomal activity against bloodstream form Trypanosoma brucei brucei 427; assay type: toxicity, cell-based; conditions: read-out: Ratio EC50
How it was run: (§1)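 J774 murine macrophages in DMEM with 10% FBS, 37 °C, 5% CO2. Exposed 24 h to a 6-point compound series, in triplicate, up to 120 µM with DMSO 1% v/v. Viability read with WST-1 reagent relative to DMSO control and EC50 taken from nonlinear fit. The selectivity index is the macrophage EC50 divided by the trypanosome EC50.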

[4] = tested on: Trypanosoma brucei brucei; assay: Antitrypanosomal activity against bloodstream form Trypanosoma brucei brucei 427 […] assessed as cell viability after 24 hrs by propidium iodide staining based flow cytometric analysis; assay type: functional, organism-based; conditions: Trypanosoma brucei, 427, 24 h
How it was run: (§2)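 Bloodstream T. b. brucei 427 expressing hGrx1-roGFP2 (line 449_Grx-roGFP2), grown in HMI-9 with 10% FBS, 37 °C, 5% CO2. Biosensor induced with oxytetracycline (1 µg/mL final). Exponential-phase cells seeded at 5×10^5/mL and exposed 24 h to a single 5 µM screen, or to 0.0001–120 µM for EC50. DMSO ≤1% v/v. Viability read by PI exclusion on flow cytometry, expressed relative to DMSO control. EC50 from nonlinear fit; ≥3 replicates, S.D.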

[5] = tested on: Trypanosoma brucei brucei; assay: Induction of oxidative stress in bloodstream form Trypanosoma brucei brucei 427 at 250 uM after 20 min by propidium iodide staining based flow cytometric analysis
[6] = tested on: J774; assay: Cytotoxicity against mouse J774 cells assessed as reduction in cell viability at 120 uM after 24 hrs by WST-1 assay; assay type: cell-based; conditions: j774, 24 h; how it was run: as §1
[7] = tested on: Trypanosoma brucei brucei; assay: Antitrypanosomal activity against bloodstream form Trypanosoma brucei brucei 427 […] assessed as cell viability at 5 uM after 24 hrs by propidium iodide staining based flow cytometric analysis relative to control; assay type: functional; how it was run: as §2
[8] = tested on: J774; assay: Cytotoxicity against mouse J774 cells assessed as reduction in cell viability >120 uM after 24 hrs by WST-1 assay; assay type: cell-based; conditions: j774, 24 h; how it was run: as §1

| Compound | EC50 [1] | Ratio EC50 [2] | selectivity ratio [3] | EC50 [4] | Activity [5] | Activity [6] | Activity [7] | Activity [8] |
| --- | --- | --- | --- | --- | --- | --- | --- | --- |
| CC1CS(=O)(=O)CCN1/N=C/c1ccc([N+](=O)[O-])o1 (stereo not given) [NIFURTIMOX] | 750 nM | 20 | 10 | 10 µM | – | – | – | – |
| CC1=CC(=O)c2ccccc2C1=O | – | – | – | – | Active | – | – | – |
| Cn1cc(NC(=O)c2csc(NC(=O)OC(C)(C)C)n2)cc1C(=O)Nc1nc(C(=O)O)cs1 | – | – | > 35 | 3.33 µM | – | Non-Toxic | 23.6% | Nd(Insoluble) |
